Reference: ChEMBL document CHEMBL1127615, “5,7-Dimethoxy-3-(4-pyridinyl)quinoline is a potent and selective inhibitor of human vascular beta-type platelet-derived growth factor receptor tyrosine kinase” (J Med Chem, 1994)
pIC50: −log10 of the molar value.

What was measured:
[1] = target: Platelet-derived growth factor receptor (Homo sapiens, UniProt P09619+P16234); assay: Inhibition of Platelet-derived growth factor receptor tyrosine kinase; format: protein-complex assay
[2] = Inhibition of vascular smooth muscle cell proliferation by [3H]thymidine incorporation; format: functional; details: Homo sapiens
How it was run: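 Primary human vascular smooth muscle cells, serum-starved 48 h, then inhibitor for 2 h, PDGF-BB (10 ng/mL) for 24 h, then [3H]thymidine (0.5 μCi/mL) for 24 h more. Cells were washed with ice-cold 5% TCA, extracted with 0.1 N NaOH (30 min, 25 °C), neutralized and counted. Inhibition is relative to vehicle (≤0.5% DMSO).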

[3] = target: Protein kinase C (PKC); assay: Inhibition of Serine/threonine protein kinases C; format: protein assay, Homo sapiens
[4] = target: Receptor tyrosine-protein kinase erbB-2 (Homo sapiens, UniProt P04626); assay: Inhibition of erbB2 receptor
Receptor tyrosine-protein kinase erbB-2, sequence (P04626 whole entry): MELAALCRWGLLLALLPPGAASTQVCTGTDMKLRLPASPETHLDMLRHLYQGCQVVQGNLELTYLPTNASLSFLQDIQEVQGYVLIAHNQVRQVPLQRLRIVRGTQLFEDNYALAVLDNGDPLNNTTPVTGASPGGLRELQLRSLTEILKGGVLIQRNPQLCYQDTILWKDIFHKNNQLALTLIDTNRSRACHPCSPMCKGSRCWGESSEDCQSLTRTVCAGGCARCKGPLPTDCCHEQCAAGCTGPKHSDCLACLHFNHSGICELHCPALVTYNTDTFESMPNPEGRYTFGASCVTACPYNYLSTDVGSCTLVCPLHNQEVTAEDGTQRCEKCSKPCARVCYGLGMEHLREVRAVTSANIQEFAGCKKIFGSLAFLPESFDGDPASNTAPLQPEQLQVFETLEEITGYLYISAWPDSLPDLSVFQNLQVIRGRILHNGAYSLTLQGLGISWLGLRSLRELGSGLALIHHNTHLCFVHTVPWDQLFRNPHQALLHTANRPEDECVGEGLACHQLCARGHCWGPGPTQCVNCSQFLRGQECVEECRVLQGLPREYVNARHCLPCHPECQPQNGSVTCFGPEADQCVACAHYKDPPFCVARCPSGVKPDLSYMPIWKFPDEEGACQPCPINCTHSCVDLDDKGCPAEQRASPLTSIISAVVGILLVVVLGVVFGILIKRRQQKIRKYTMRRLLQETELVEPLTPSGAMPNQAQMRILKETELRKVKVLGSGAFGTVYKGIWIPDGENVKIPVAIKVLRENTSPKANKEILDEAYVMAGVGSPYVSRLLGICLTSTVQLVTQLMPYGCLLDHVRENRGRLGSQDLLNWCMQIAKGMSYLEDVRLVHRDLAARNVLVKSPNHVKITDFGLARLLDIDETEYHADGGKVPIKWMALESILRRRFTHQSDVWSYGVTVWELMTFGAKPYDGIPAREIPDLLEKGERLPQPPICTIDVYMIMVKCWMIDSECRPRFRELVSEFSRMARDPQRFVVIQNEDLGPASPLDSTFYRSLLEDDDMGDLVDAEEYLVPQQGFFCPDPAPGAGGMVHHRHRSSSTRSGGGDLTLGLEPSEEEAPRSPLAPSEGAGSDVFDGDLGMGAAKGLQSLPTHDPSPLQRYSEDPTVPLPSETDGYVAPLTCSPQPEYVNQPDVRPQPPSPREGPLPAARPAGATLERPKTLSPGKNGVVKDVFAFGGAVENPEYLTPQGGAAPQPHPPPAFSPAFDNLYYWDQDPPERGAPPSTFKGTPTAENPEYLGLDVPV

[5] = target: Tyrosine-protein kinase Lck (Homo sapiens, UniProt P06239); assay: Inhibition of p56 lck kinase
Tyrosine-protein kinase Lck, sequence (P06239 whole entry): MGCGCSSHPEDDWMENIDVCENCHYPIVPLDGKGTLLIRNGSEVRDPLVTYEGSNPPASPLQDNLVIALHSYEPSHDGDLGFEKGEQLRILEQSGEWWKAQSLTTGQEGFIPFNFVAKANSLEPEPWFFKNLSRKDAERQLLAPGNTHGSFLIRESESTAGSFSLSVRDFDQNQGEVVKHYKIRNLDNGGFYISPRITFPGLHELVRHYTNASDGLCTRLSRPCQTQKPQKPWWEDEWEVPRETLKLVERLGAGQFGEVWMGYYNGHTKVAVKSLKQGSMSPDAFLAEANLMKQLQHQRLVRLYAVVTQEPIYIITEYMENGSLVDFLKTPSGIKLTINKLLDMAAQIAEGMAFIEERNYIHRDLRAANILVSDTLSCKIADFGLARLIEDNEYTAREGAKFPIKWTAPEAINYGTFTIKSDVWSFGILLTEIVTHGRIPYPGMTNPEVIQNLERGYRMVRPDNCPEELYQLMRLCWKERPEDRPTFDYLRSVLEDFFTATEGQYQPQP

| pIC50 [1] | IC50 [3] [µM] | pIC50 [4] | pIC50 [5] | Compound | pIC50 [2] |
| --- | --- | --- | --- | --- | --- |
| < 4.30 | – | – | – | COc1ccc2ncc(-c3ccncc3)c(C)c2c1 | – |
| 6.40 | – | – | – | COc1cc2ncc(-c3ccncc3)cc2c(OC)c1OC | 5.46 |
| 6.40 | – | – | – | COc1ccc2ncc(-c3ccncc3)cc2c1 | – |
| 5.04 | – | – | – | Oc1ccc2cc(-c3ccncc3)cnc2c1 | < 5.00 |
| – | > 10 | < 5.00 | – | COc1cc(OC)c2cc(-c3ccncc3)cnc2c1 | 6.05 |
| 4.44 | > 10 | – | – | Oc1cc2cc(-c3ccncc3)cnc2cc1O | – |
| 6.22 | – | – | – | COc1ccc2cc(-c3ccncc3)cnc2c1 | 5.19 |
| 6.52 | > 10 | – | – | Clc1ccc2cc(-c3ccncc3)cnc2c1 | – |
| – | > 10 | < 5.00 | < 5.00 | COc1cc2cc(-c3ccncc3)cnc2cc1OC | 5.74 |
| < 4.30 | – | – | – | COc1ccc2c(C)c(-c3ccncc3)cnc2c1 | – |
| 5.89 | – | – | – | Oc1cc(O)c2cc(-c3ccncc3)cnc2c1 | 5.26 |
| 5.82 | – | – | – | c1ccc2ncc(-c3ccncc3)cc2c1 | – |
